Laboratory results published in PubChem BioAssay AID623964 (The Scripps Research Institute Molecular Screening Center, 2012).
The source made the active and inactive calls.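 Rule for the calls: active = compounds slowing the HCV NS3-NS4A protease by half at 50 µM or lower, per IC50; inactive = the rest.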

Biological target: Hepatitis C virus NS3-NS4A protease (single-chain scNS3-4A)
Test: HCV scNS3-4A protease cleavage blockers – biochemical, FRET peptide fluorescence, powder samples, selectivity assay for HCV NS3 helicase inhibitor project, late-stage follow-up (AID 623964)
Outline: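 Assay system: Single-chain HCV NS3-NS4A protease (scNS3-4A), NS4A segment fused N-terminally | Amount: 10 nM scNS3-4A protease enzyme | Benchmarks: DMSO-only reference velocity | Read-out: IC50 from Hill fit of initial rates versus inhibitor concentration | Also added: 5-FAM/QXL 520 quenched peptide substrate | Technique: Fluorescence gain from 5-FAM after peptide cleavage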

IC50	SMILES
inactive	Cc1ccc2nc(-c3ccc4nc(-c5ccc(NC(=O)c6ccc(F)cc6)cc5)sc4c3)sc2c1S(=O)(=O)O
inactive	COc1ccc(C(=O)Nc2ccc(-c3nc4ccc(-c5nc6ccc(C)c(S(=O)(=O)O)c6s5)cc4s3)cc2)cc1
23 µM	Cc1ccc2nc(-c3ccc4nc(-c5ccc(NC(=O)c6cc(C(F)(F)F)cc(C(F)(F)F)c6)cc5)sc4c3)sc2c1S(=O)(=O)O
39 µM	Cc1ccc2nc(-c3ccc4nc(-c5ccc(NC(=O)c6ccc(N)cc6)cc5)sc4c3)sc2c1S(=O)(=O)O
> 100 µM (inactive)	Cc1ccc2nc(-c3ccc4nc(-c5ccc(NC(=O)c6cccc(Cl)c6)cc5)sc4c3)sc2c1S(=O)(=O)O
47 µM	O=C(CCCCCCC(=O)Nc1ccc(-c2nc3ccccc3[nH]2)cc1)Nc1ccc(-c2nc3ccccc3[nH]2)cc1
13 µM	Cc1ccc2nc(-c3ccc4nc(-c5ccc(NC(=O)c6ccc(Cl)c(Cl)c6)cc5)sc4c3)sc2c1S(=O)(=O)O
6 µM	Cc1ccc2nc(-c3ccc4nc(-c5ccc(NC(=O)c6ccc(Br)cc6)cc5)sc4c3)sc2c1S(=O)(=O)O
> 100 µM (inactive)	CN1CCN(Cc2cc(CN3CCN(C)CC3)c(O)c(=O)c(CN3CCN(C)CC3)c2)CC1
> 100 µM (inactive)	COc1ccc(NC(=O)Nc2ccc(-c3nc4ccc(-c5nc6ccc(C)c(S(=O)(=O)O)c6s5)cc4s3)cc2)cc1
inactive	Cc1cc(C(O)(c2ccc(Nc3ccccc3)cc2)c2ccc(Nc3ccc(S(=O)(=O)O)cc3)cc2)ccc1N (stereo not drawn)
> 100 µM (inactive)	Cc1ccc2nc(-c3ccc4nc(-c5ccc(NC(=O)c6ccc7ccccc7c6)cc5)sc4c3)sc2c1S(=O)(=O)O
inactive	COc1cccc2c(=O)c3cc(Cl)cc(C(=O)Nc4cc(Cl)ccn4)c3[nH]c12
inactive	Cc1ccc2nc(-c3ccc4nc(-c5ccc(NC(=O)c6ccc(C(C)(C)C)cc6)cc5)sc4c3)sc2c1S(=O)(=O)O
7 µM	Cc1ccc2nc(-c3ccc4nc(-c5ccc(NC(=O)c6ccc7nc(-c8ccc(N)cc8)sc7c6)cc5)sc4c3)sc2c1S(=O)(=O)O
inactive	Cc1ccc2nc(-c3ccc4nc(-c5ccc(NC(=O)c6cc(C(F)(F)F)ccc6F)cc5)sc4c3)sc2c1S(=O)(=O)O
> 100 µM (inactive)	COC(=O)c1ccc(C(=O)Nc2ccc(-c3nc4ccc(-c5nc6ccc(C)c(S(=O)(=O)O)c6s5)cc4s3)cc2)cc1
2 µM	Cc1ccc2nc(-c3ccc4nc(-c5ccc6nc(-c7ccc8nc(-c9ccc(N)cc9)sc8c7)sc6c5)sc4c3)sc2c1S(=O)(=O)O
5 µM	Cc1ccc2nc(-c3ccc4nc(-c5ccc(NC(=O)c6ccc(C(F)(F)F)cc6)cc5)sc4c3)sc2c1S(=O)(=O)O
> 100 µM (inactive)	Cc1ccc2nc(-c3ccc(NC(=O)c4ccc(NC(=O)Nc5ccccc5)cc4)cc3)sc2c1S(=O)(=O)O
> 100 µM (inactive)	Cc1ccc2nc(-c3ccc4nc(-c5ccc(NC(=O)Nc6ccccc6)cc5)sc4c3)sc2c1S(=O)(=O)O
13 µM	Cc1ccc2nc(-c3ccc4nc(-c5ccc(NC(=O)Nc6ccc(Cl)cc6)cc5)sc4c3)sc2c1S(=O)(=O)O
> 100 µM (inactive)	CCOc1ccc2c(NNC(=O)c3cnccn3)c3c(nc2c1)CCCC3
